Laboratory results from ChEMBL document CHEMBL1124456, “Synthesis and structure-activity relationship of substituted tetrahydro- and hexahydro-1,2-benzisothiazol-3-one 1,1-dioxides and thiadiazinones: potential anxiolytic agents” (J Med Chem, 1989).
Values belong to the molecule of their own block, whether it stands above or below them. Active and inactive are the calls of the source. The rule behind the calls is not given here.

Key:
[1] = molecular target: T1, 5-hydroxytryptamine receptor 1A (Rattus norvegicus, UniProt P19327); assay: In vitro ability to inhibit [3H]8-OH-DPAT binding to 5-hydroxytryptamine 1A receptor of rat hippocampus and value ranges from 27 - 42; assay type: tissue-based
T1 sequence (P19327 whole entry): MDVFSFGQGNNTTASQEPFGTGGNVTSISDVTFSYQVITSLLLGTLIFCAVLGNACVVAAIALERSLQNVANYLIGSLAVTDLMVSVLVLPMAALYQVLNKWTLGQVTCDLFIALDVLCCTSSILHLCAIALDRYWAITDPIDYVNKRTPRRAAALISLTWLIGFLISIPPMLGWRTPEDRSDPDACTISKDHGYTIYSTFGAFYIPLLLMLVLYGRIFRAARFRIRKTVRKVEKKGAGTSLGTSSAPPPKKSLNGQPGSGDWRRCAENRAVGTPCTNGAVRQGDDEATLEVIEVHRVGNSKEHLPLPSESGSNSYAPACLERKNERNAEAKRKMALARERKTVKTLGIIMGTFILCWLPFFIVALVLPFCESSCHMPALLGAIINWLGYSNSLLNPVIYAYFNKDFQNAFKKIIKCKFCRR

[2] = molecular target: D(2) dopamine receptor (Rattus norvegicus) (UniProt P61169); assay: Inhibition of [3H]-spiperone binding to dopamine receptor D2 of rat limbic structures at 1 uM.; details: Limbic system
Sequence of D(2) dopamine receptor (Rattus norvegicus) (P61169 whole entry): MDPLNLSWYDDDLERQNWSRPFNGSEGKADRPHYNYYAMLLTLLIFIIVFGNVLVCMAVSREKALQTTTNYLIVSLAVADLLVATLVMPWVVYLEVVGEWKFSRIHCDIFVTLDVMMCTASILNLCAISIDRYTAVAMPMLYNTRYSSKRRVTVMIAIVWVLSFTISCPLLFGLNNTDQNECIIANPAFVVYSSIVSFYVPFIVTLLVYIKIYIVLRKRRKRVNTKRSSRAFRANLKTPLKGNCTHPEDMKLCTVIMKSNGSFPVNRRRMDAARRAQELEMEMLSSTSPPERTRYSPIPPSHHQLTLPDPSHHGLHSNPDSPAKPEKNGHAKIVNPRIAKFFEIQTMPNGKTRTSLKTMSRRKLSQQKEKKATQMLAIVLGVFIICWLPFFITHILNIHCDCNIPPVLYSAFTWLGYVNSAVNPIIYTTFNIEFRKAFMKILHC

[3] = organism: Rattus norvegicus; assay: Anti-psychotic activity from the ability to block discrete trial conditioned avoidance response (CAR) of rats.; assay type: functional
How it was run: (§1)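 Discrete-trial conditioned avoidance in male CD rats kept at about 400–450 g body weight. Dosing was ip or po, 30 min before testing, with at least five rats per dose (20 or 40 mg/kg, or a dose range). Computer recorded intertrial, avoidance and escape responses and no-response trials. Avoidance-block trials were taken as % of total trials, with control avoidance set at 100%. AB50 came from a least-squares dose-effect regression line.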

[4] = molecular target: T1, 5-hydroxytryptamine receptor 1A; assay: In vitro ability to inhibit [3H]8-OH-DPAT binding to 5-hydroxytryptamine 1A receptor of rat hippocampus and value ranges from 6 - 13; assay type: tissue-based
[5] = molecular target: T1, 5-hydroxytryptamine receptor 1A; assay: In vitro ability to inhibit [3H]8-OH-DPAT binding to 5-hydroxytryptamine 1A receptor of rat hippocampus and the value ranges from 48 to 59; assay type: tissue-based
[6] = Partition coefficient (logP); assay type: physicochemical; details: octanol/water
[7] = molecular target: D(2) dopamine receptor (Rattus norvegicus) (UniProt P61169); assay: Inhibition of [3H]spiperone binding to Dopamine receptor D2 of rat limbic structures; assay type: tissue-based; parameters: concentration or dose not given beside the values; details: Limbic system, concentration not given here
[8] = molecular target: T2, 5-hydroxytryptamine receptor 1A (Rattus norvegicus) (UniProt P19327); assay: In vitro ability to inhibit [3H]8-OH-DPAT binding to 5-hydroxytryptamine 1A receptor of rat hippocampus at 1 uM; assay type: tissue-based
T2 sequence (whole entry): T1 sequence (P19327 whole entry)

[9] = organism: Rattus norvegicus; assay: Anti psychotic activity was evaluated from the ability to block discrete trial conditioned avoidance response (CAR) of rats and value ranges from 37 - 73; assay type: functional; how it was run: as §1
[10] = molecular target: T1, 5-hydroxytryptamine receptor 1A; assay: In vitro ability to inhibit [3H]8-OH-DPAT binding to 5-hydroxytryptamine 1A receptor of rat hippocampus ([…]) from 391-841; assay type: tissue-based
[11] = molecular target: Adrenergic receptor alpha-2 (Rattus norvegicus) (UniProt P22086+P19328+P22909); assay: Percent inhibition of Alpha-2 adrenergic receptor at 1 uM; assay type: protein assay
[12] = molecular target: T3, Adrenergic receptor alpha-1 (Rattus norvegicus) (UniProt P15823+P23944+P43140); assay: Percent inhibition of Alpha-1 adrenergic receptor at 1 uM; assay type: protein assay
[13] = molecular target: T4, GABA-A receptor; anion channel (Rattus norvegicus) (UniProt O09028+P15431+P18506+P18508+P19969+P20236+P23574+P23576+P28471+P28473+P30191+P62813+P63079+P63138+Q91ZM7+Q9ES14); assay: (§2) Percent inhibition of GABA-A benzodiazepine receptor at 1 uM; assay type: protein-complex assay
How it was run: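 Male Sprague-Dawley rat brain (cerebellum and pons-medulla removed) was homogenized in 0.32 M sucrose to give a 30000g pellet, resuspended in Tris-HCl pH 7.5. Membranes were incubated with 1.5×10^-9 M [³H]diazepam (2.0 mL final) for 30 min at 4 °C, GF/C filtered, washed ice-cold and scintillation counted. Nonspecific binding was taken with 3×10^-6 M cold diazepam. Drug was tested at 1 μM.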

[14] = molecular target: T5, Adrenergic receptor beta (Rattus norvegicus) (UniProt P18090+P10608+P26255); assay: Percent inhibition of Beta adrenergic receptor at 1 uM; assay type: protein assay
[15] = organism: Rattus norvegicus; assay: Percent inhibition of QNB receptor at 1 uM
[16] = tested on: Rattus norvegicus; assay: Compound was tested for antagonism of apomorphine-induced climbing behavior, after intraperitoneal dosing; 7-101; assay type: functional; details: ip
[17] = tested on: Rattus norvegicus; assay: Compound was tested for antagonism of apomorphine-induced stereotyped behavior, after intraperitoneal dosing; NA= Inactive; assay type: functional, organism-based
How it was run: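 High-dose apomorphine-induced stereotyped behavior procedure. Test agents were given ip at doses up to 60 mg/kg.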

[18] = tested on: Rattus norvegicus; assay: In vivo ability (10.0 mg/kg) was to antagonize serotonin syndrome; assay type: functional
[19] = tested on: Rattus norvegicus; assay: In vivo ability (40.0 mg/kg) was to elicit serotonin syndrome; assay type: functional
[20] = molecular target: D(2) dopamine receptor (Rattus norvegicus) (UniProt P61169); assay: In vitro percent inhibition of [3H]spiperone binding to Dopamine receptor D2 of rat limbic structures at 1 uM; assay type: tissue-based; details: Limbic system
[21] = tested on: Rattus norvegicus; assay: Compound was tested for antagonism of apomorphine-induced climbing behavior, after intraperitoneal dosing; 1-23; assay type: functional; details: ip
[22] = molecular target: T1, 5-hydroxytryptamine receptor 1A; assay: In vitro ability to inhibit [3H]-8-OH-DPAT binding to 5-hydroxytryptamine 1A receptor of rat hippocampus. and the value ranges from 16 - 27; assay type: tissue-based
[23] = molecular target: D(2) dopamine receptor (Rattus norvegicus) (UniProt P61169); assay: Compound was tested in vitro at for the ability to inhibit [3H]spiperone binding to Dopamine receptor D2 of rat limbic structures at 3 uM; assay type: tissue-based; details: Limbic system
[24] = molecular target: D(2) dopamine receptor (Rattus norvegicus, UniProt P61169); assay: In vitro ability to inhibit [3H]spiperone binding to Dopamine receptor D2 of rat limbic structures.; assay type: tissue-based, Limbic system
Sequence of D(2) dopamine receptor (P61169 whole entry): as above

[25] = organism: Rattus norvegicus; assay: Anti psychotic activity was evaluated from the ability to block discrete trial conditioned avoidance response (CAR) of rats (95%CI) from 37-73; assay type: functional; how it was run: as §1
[26] = molecular target: T3, Adrenergic receptor alpha-1 (Rattus norvegicus); assay: Percent inhibition of Alpha-1 adrenergic receptor by 1 uM of compound; assay type: protein assay
[27] = molecular target: T4, GABA-A receptor; anion channel (Rattus norvegicus); assay: as §2; assay type: protein-complex assay; remark: listed apart in the source
How it was run: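 Incubated with 1.5×10^-9 M [³H]diazepam for 30 min at 4 °C, then filtered on GF/C and counted by scintillation. Nonspecific binding defined with 3×10^-6 M unlabelled diazepam.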

[28] = molecular target: T5, Adrenergic receptor beta (Rattus norvegicus); assay: Percent inhibition of Beta adrenergic receptor by 1 uM of compound; assay type: protein assay
[29] = organism: Rattus norvegicus; assay: Antipsychotic activity was evaluated from the ability to block discrete trial conditioned avoidance response (CAR) of rats; assay type: functional
How it was run: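 Male CD rats (about 400–450 g) trained in discrete-trial avoidance. Compound given ip or po 30 min before testing, at 20 or 40 mg/kg or over a dose range, with at least five rats per dose. Intertrial, avoidance, escape and no-response trials were recorded. Avoidance block is the percentage of trials without avoidance. AB50 comes from a least-squares dose–effect regression line.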

[30] = tested on: Rattus norvegicus; assay: In vivo ability (10.0 mg/kg) was to elicit serotonin syndrome in rat; assay type: functional
How it was run: (§3)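 Rat in vivo test adapted from published serotonin syndrome methods. Agents given ip; 5-MeO-DMT at 3.0 mg/kg ip was used to elicit the syndrome. Behaviour rated and reported as mean total score (±SEM).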

[31] = tested on: Rattus norvegicus; assay: In vivo ability (10.0 mg/kg) was to antagonize serotonin syndrome in rat; assay type: functional; how it was run: as §3

- Ki [1]: 34 nM
- inhibition [2]: 55%
Structure (SMILES): Cl.Cl.Cl.O=C1C2C3CCC(O3)C2S(=O)(=O)N1CCCCN1CCN(c2cccc(Cl)c2)CC1 (stereo unspecified)
- AB50 [3]: 40 mg/kg

- Ki [4]: 9 nM
- inhibition [2]: 43%
Structure (SMILES): Cl.Cl.O=C1c2ccccc2S(=O)(=O)N1CCCCN1CCN(c2cnccn2)CC1
- AB50 [3]: 40 mg/kg

- Ki [5]: 53 nM
- logP [6]: 1.72
- inhibition [7]: 36%
Structure (SMILES): Cl.Cl.O=C1C2C3CCC(C3)C2S(=O)(=O)N1CCCCN1CCN(c2ncccn2)CC1 (stereo unspecified)
- AB50 [3]: 40 mg/kg

- inhibition [8]: 25%
- logP [6]: 1.14
- inhibition [7]: 0%
Structure (SMILES): Cl.Cl.O=C1C2C3CCC(O3)C2S(=O)(=O)N1CCCCN1CCN(c2cnccn2)CC1 (stereo unspecified)
- AB50 [9]: 48 mg/kg

- Ki [10]: 550 nM
- logP [6]: 1.64
- inhibition [11]: 21%
- inhibition [12]: 6%
- inhibition [13]: 0%
- inhibition [14]: 8%
- inhibition [15]: 0%
- inhibition [20]: 36%
Structure (SMILES): Cl.O=C1C2C3CCC(O3)C2S(=O)(=O)N1CCCCN1CCN(c2cncc(Cl)n2)CC1 (stereo unspecified)
- AB50 [3]: 34 mg/kg
- ED50 [16]: 27 mg/kg
- ED50 [17]: inactive
- Mean [18]: 12.3
- Mean [19]: 2.1

Structure (SMILES): CN1CCN(C2=Nc3cc(Cl)ccc3Nc3ccccc32)CC1 [CLOZAPINE]
- ED50 [21]: 4.55 mg/kg

- Ki [22]: 21 nM
- inhibition [7]: 70%
Structure (SMILES): Cl.O=C1C2C3CCC(C4CC43)C2S(=O)(=O)N1CCCCN1CCN(c2ncccn2)CC1 (stereo unspecified)
- AB50 [3]: 40 mg/kg

- inhibition [23]: 57%
Structure (SMILES): Cl.O=C1C2C3C=CC(CC3)C2S(=O)(=O)N1CCCCN1CCN(c2cncc(Cl)n2)CC1 (stereo unspecified)
- AB50 [3]: 40 mg/kg

- Ki [24]: 3300 nM
Structure (SMILES): Cl.O=C1C2C3CCC(O3)C2S(=O)(=O)N1CCCCN1CCN(c2nccnc2Cl)CC1 (stereo unspecified)
- AB50 [25]: 48 mg/kg

Structure (SMILES): O=C1CC2(CCCC2)CC(=O)N1CCCCN1CCN(c2ncccn2)CC1 [BUSPIRONE]
- inhibition [26]: 33%
- inhibition [27]: 0%
- inhibition [28]: 0%
- AB50 [29]: 32 mg/kg
- Mean [30]: 2.9
- Mean [31]: 6.1
